Data published in paper PMC3178989 (Indian Journal of Pharmaceutical Sciences, 2010).
In brackets after ≈: the same amount, converted by molar mass.

Tests used:
[1] = tested on: Herpes simplex virus-2 (G); test: microbe, parasite or virus in culture; type: cell-based; details: Human alphaherpesvirus 2, read-out: EC50 Herpes simplex virus-2 (G)
[2] = tested on: Herpes simplex virus-1 (KOS); test: microbe, parasite or virus in culture; type: cell-based; details: for EC50: Human alphaherpesvirus 1, read-out: EC50 Herpes simplex virus-1 (KOS)
[3] = tested on: HIV-2(ROD); test: Inhibition of HIV-2 induced cytopathic effect in MT-4 cells; type: cell-based; details: for EC50: MT4, 120 h, read-out: IC50a (50% effective concentration, 50% protection of MT-4 cells against the cytopathic effect of HIV)
Procedure, shortened: (§1)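 MT-4 cells were kept in RPMI 1640 with 10% heat-inactivated FCS, 2 mM glutamine, 0.1% sodium bicarbonate and 20 µg/ml gentamicin. Virus stocks (HIV-1 IIIB/LAI, HIV-2 ROD) were grown and titred in MT-4 cells and stored at -70°. 100-300 CCID50 were added to cells at 6×10^5 cells/ml with test compound, then incubated 5 d at 37°. Protection from cytopathic effect was read as viable cells by MTT. A reference drug was run alike.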

[4] = tested on: Vaccinia virus; test: microbe, parasite or virus in culture; type: cell-based; details: for EC50: Orthopoxvirus vaccinia, read-out: EC50 Vaccinia virus
[5] = tested on: HEL cultures; details: microscopically detectable alteration of normal cell morphology
[6] = tested on: mock-infected MT-4 cells; test: Cytotoxicity for mock-infected MT-4 cells; type: cell-based; details: MTT, printed in both strain rows
Procedure, shortened: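 Mock-infected MT-4 cells were grown in RPMI 1640 with 10% heat-inactivated FCS, 2 mM glutamine, 0.1% sodium bicarbonate and 20 µg/ml gentamicin. Cells (6×10^5 cells/ml) were exposed to test compound, and viability was measured by MTT to derive the 50% cytotoxic concentration. A reference drug was tested the same way.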

[7] = tested on: Herpes simplex virus-1 TK- KOS ACVr; test: microbe, parasite or virus in culture; type: cell-based; details: Human alphaherpesvirus 1, read-out: EC50 Herpes simplex virus-1 TK- KOS ACVr
[8] = tested on: HIV-1(IIIB); test: Inhibition of HIV-1 induced cytopathic effect in MT-4 cells; type: cell-based, Human immunodeficiency virus-1; details: strain IIIB, 5 d, MTT
Procedure, shortened: as §1

SMILES	EC50 [1] [µg/mL]	EC50 [2] [µg/mL]	EC50 [3] [µg/mL]	EC50 [4] [µg/mL]	Minimum cytotoxic concentration [5] [µg/mL]	IC50b (50% cytotoxic concentration, reduces viability of mock-infected MT-4 cells by 50%) [6] [µg/mL]	EC50 [7] [µg/mL]	IC50a (50% effective concentration, 50% protection of MT-4 cells against the cytopathic effect of HIV) [8] [µg/mL]	IC50a (50% effective concentration, 50% protection of MT-4 cells against the cytopathic effect of HIV) ([3]; strain ROD, MT-4 cells, 5 d, MTT) [µg/mL]	EC50 Herpes simplex virus-1 (KOS) ([2]; HEL cultures, reduces virus-induced cytopathogenicity by 50 %)	EC50 Vaccinia virus [4]
O=C(O)c1ccccc1-n1c(-c2ccccc2)nc2ccccc2c1=O [AA1, 2-(4-oxo-2-phenyl-4H-quinazolin-3-yl)-benzoic acid]	58 (≈ 169 µM)	100 (≈ 292 µM)	> 125	> 100	>100	>125	–	–	–	–	–
O=C(O)c1cc(Br)ccc1-n1c(-c2ccccc2)nc2ccccc2c1=O [AA2, 5-Bromo-2-(4-oxo-2-phenyl-4H-quinazolin-3-yl)-benzoic acid]	58 (≈ 138 µM)	50 (≈ 119 µM)	> 88.2	100 (≈ 237 µM)	>100	88.20	58 (≈ 138 µM)	–	–	–	–
O=C(O)c1cc(Br)cc(Br)c1-n1c(-c2ccccc2)nc2ccccc2c1=O [AA3, 3,5-dibromo-2-(4-oxo-2-phenyl-4H-quinazolin-3-yl)-benzoic acid]	100 (≈ 200 µM)	50 (≈ 100 µM)	> 125	100 (≈ 200 µM)	>100	>125	100 (≈ 200 µM)	–	–	–	–
Cc1cn([C@H]2C[C@H](N=[N+]=[N-])[C@@H](CO)O2)c(=O)[nH]c1=O [AZT, reference compound]	–	–	–	–	–	65.90	–	0.0012	0.00062	–	–
O=c1[nH]c(=O)n([C@H]2C[C@H](O)[C@@H](CO)O2)cc1/C=C/Br [Brivudin, reference compound]	22 (≈ 66 µM)	0.04 (≈ 0.12 µM)	–	6 (≈ 18 µM)	–	–	10 (≈ 30 µM)	–	–	–	–
Nc1ccn(C[C@@H](CO)OCP(=O)(O)O)c(=O)n1 [Cidofovir, reference compound]	0.8 (≈ 2.87 µM)	0.8 (≈ 2.87 µM)	–	10 (≈ 35.8 µM)	–	–	1 (≈ 3.58 µM)	–	–	–	–
O=C(O)c1ccccc1-n1c(-c2ccccc2)nc2c(Br)cc(Br)cc2c1=O [DBR1, 2-(6,8-Dibromo-4-oxo-2-phenyl-4H-quinazolin-3-yl)-benzoic acid]	50 (≈ 100 µM)	58 (≈ 116 µM)	> 83.2	100 (≈ 200 µM)	>100	83.15	100 (≈ 200 µM)	–	–	–	–
O=C(O)c1cc(Br)ccc1-n1c(-c2ccccc2)nc2c(Br)cc(Br)cc2c1=O [DBR2, 5-Bromo-2-(6,8-dibromo-4-oxo-2-phenyl-4H-quinazolin-3-yl)-benzoic acid]	> 20	> 20	> 64.2	> 20	100	64.18	> 20	–	–	–	–
O=C(O)c1cc(Br)cc(Br)c1-n1c(-c2ccccc2)nc2c(Br)cc(Br)cc2c1=O [DBR3, 3,5-Dibromo-2-(6,8-dibromo-4-oxo-2-phenyl-4H-quinazolin-3-yl)-benzoic acid]	> 100	> 100	> 125	> 100	>100	>125	> 100	–	–	–	–
O=C(O)c1ccccc1-n1c(-c2ccccc2)nc2ccc(Br)cc2c1=O [MBR1, 2-(6-Bromo-4-oxo-2-phenyl-4H-quinazolin-3-yl)-benzoic acid]	> 20	> 20	> 125	> 20	100	>125	> 20	–	–	–	–
O=C(O)c1cc(Br)ccc1-n1c(-c2ccccc2)nc2ccc(Br)cc2c1=O [MBR2, 5-Bromo-2-(6-bromo-4-oxo-2-phenyl-4H-quinazolin-3-yl)-benzoic acid]	12 (≈ 24 µM)	12 (≈ 24 µM)	> 60.4	12 (≈ 24 µM)	100	60.40	–	–	–	distinct antiviral activity	distinct antiviral activity
NC(=O)c1ncn([C@@H]2O[C@H](CO)[C@@H](O)[C@H]2O)n1 [Ribavirin, reference compound]	> 250	> 250	–	> 250	–	–	> 250	–	–	–	–
